Test results as given in ChEMBL document CHEMBL2151038, “Synthesis, characterization and biological evaluation of some novel 2,4-thiazolidinediones as potential cytotoxic, antimicrobial and antihyperglycemic agents” (Bioorg Med Chem Lett, 2012).
≈ marks a conversion by molar mass, not a printed value.

Experiments:
[1] = test system: Staphylococcus aureus; experiment: Antibacterial activity against Staphylococcus aureus NCIM 2079 after 24 hrs by NCCLS agar well diffusion method; assay type: functional; settings: NCIM 2079, 24 h
Outline: (§1)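 Nutrient agar seeded with 0.1 mL bacterial suspension (10⁵ CFU/mL in 0.85% saline). 6 mm wells filled with 0.1 mL compound. Plates in triplicate, 37 ± 0.5 °C for 24 h. MIC = lowest concentration giving complete growth inhibition.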

[2] = test system: Penicillium chrysogenum; experiment: Antifungal activity against Penicillium chrysogenum NCIM 738 after 48 hrs by NCCLS agar well diffusion method; assay type: functional; settings: NCIM 738, 48 h
Outline: (§2)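 Spore suspensions in sterile distilled water adjusted to 10⁶ CFU/mL, 0.1 mL spread on potato-dextrose agar. 6 mm wells received 0.1 mL compound in 1% DMSO (final 16–512 µg/mL). Controls: 1% DMSO and ketoconazole (16 µg/mL). Triplicate plates, 48 h at 28 ± 0.2 °C. MIC = lowest concentration completely inhibiting growth.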

[3] = test system: Rattus norvegicus; experiment: Antihyperglycemic activity in streptozotocin-induced type 2 diabetic Wistar albino rat assessed as reduction in plasma glucose level at 30 mg/kg, po by glucometer; assay type: functional
Outline: (§3)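 Wistar albino rats of either sex, 150–200 g, fasted 16 h. Diabetes induced by nicotinamide 150 mg/kg, then STZ 65 mg/kg in citrate buffer pH 4.5. Glucose confirmed after 48 h. Groups of six. Oral dosing as 0.25% sodium CMC suspension at 10, 30 or 50 mg/kg. Rosiglitazone was the reference. Retro-orbital plasma glucose measured by glucometer before dosing and at 1, 2, 4, 6, 8, 12 and 24 h. Results as mean ± SEM, compared by ANOVA, t-test and Dunnett's test.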

[4] = test system: Bacillus pumilus; experiment: Antibacterial activity against Bacillus pumilus NCIM 2327 after 24 hrs by NCCLS agar well diffusion method; assay type: functional; settings: NCIM 2327, 24 h; outline: as §1
[5] = test system: Candida albicans; experiment: Antifungal activity against Candida albicans NCIM 3102 after 48 hrs by NCCLS agar well diffusion method; assay type: functional; settings: NCIM 3102, 48 h; outline: as §2
[6] = test system: Aspergillus niger; experiment: Antifungal activity against Aspergillus niger NCIM 548 after 48 hrs by NCCLS agar well diffusion method; assay type: functional; settings: NCIM 548, 48 h; outline: as §2
[7] = test system: Rattus norvegicus; experiment: Antihyperglycemic activity in streptozotocin-induced type 2 diabetic Wistar albino rat assessed as reduction in plasma glucose level at 50 mg/kg, po by glucometer; assay type: functional; outline: as §3
[8] = test system: Rattus norvegicus; experiment: Antihyperglycemic activity in po dosed streptozotocin-induced type 2 diabetic Wistar albino rat assessed as reduction in plasma glucose level by glucometer; assay type: functional, organism-based; outline: as §3
[9] = test system: Artemia salina; experiment: Cytotoxicity in brine shrimps larvae assessed as mortality after 24 hrs; assay type: functional; settings: read-out: ED50 (the source's name)
Outline: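 Artemia salina nauplii hatched 38 h under constant aeration in sterile brine (sea salt 38 g/L, pH 8.5 with 1 N NaOH). Ten nauplii per vial were exposed to a range of compound concentrations at 37 °C for 24 h under incandescent light, alongside vehicle-treated controls. Survivors were counted, % lethality was taken from mean survivors versus control, and ED50 came from probit analysis.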

[10] = test system: Aspergillus oryzae; experiment: Antifungal activity against Aspergillus oryzae NCIM 643 after 48 hrs by NCCLS agar well diffusion method; assay type: functional; settings: NCIM 643, 48 h; outline: as §2
[11] = test system: Pseudomonas aeruginosa; experiment: Antibacterial activity against Pseudomonas aeruginosa NCIM 2036 after 24 hrs by NCCLS agar well diffusion method; assay type: functional; settings: NCIM 2036, 24 h; outline: as §1
[12] = test system: Klebsiella pneumoniae; experiment: Antibacterial activity against Klebsiella pneumoniae NCIM 5082 after 24 hrs by NCCLS agar well diffusion method; assay type: functional; settings: NCIM 5082, 24 h; outline: as §1
[13] = test system: Escherichia coli; experiment: Antibacterial activity against Escherichia coli NCIM 2065 after 24 hrs by NCCLS agar well diffusion method; assay type: functional; settings: NCIM 2065, 24 h; outline: as §1
[14] = Toxicity in mouse assessed as changes in vital functions; assay type: organism-based; settings: in vivo
[15] = test system: Micrococcus luteus; experiment: Antibacterial activity against Micrococcus luteus NCIM 2155 after 24 hrs by NCCLS agar well diffusion method; assay type: functional; settings: NCIM 2155, 24 h; outline: as §1
[16] = test system: Bacillus subtilis; experiment: Antibacterial activity against Bacillus subtilis NCIM 2063 after 24 hrs by NCCLS agar well diffusion method; assay type: functional; settings: NCIM 2063, 24 h; outline: as §1
[17] = test system: Proteus vulgaris; experiment: Antibacterial activity against Proteus vulgaris NCIM 2813 after 24 hrs by NCCLS agar well diffusion method; assay type: functional; settings: NCIM 2813, 24 h; outline: as §1
[18] = test system: Rattus norvegicus; experiment: Antihyperglycemic activity in streptozotocin-induced type 2 diabetic Wistar albino rat assessed as reduction in plasma glucose level at 10 mg/kg, po by glucometer; assay type: functional; outline: as §3

Structure (SMILES) | MIC [1] [µg/mL] | MIC [2] [µg/mL] | Activity [3] [mg/dL] | MIC [4] [µg/mL] | MIC [5] [µg/mL] | MIC [6] [µg/mL] | Activity [7] [mg/dL] | Activity [8] | EC50 [9] [µg/mL] | MIC [10] [µg/mL] | MIC [11] [µg/mL] | MIC [12] [µg/mL] | MIC [13] [µg/mL] | MTD [14] [mg/kg] | MIC [15] [µg/mL] | MIC [16] [µg/mL] | MIC [17] [µg/mL] | Activity [18] [mg/dL]
O=C1NC(=O)/C(=C/c2ccc(/C=C/C(=O)c3cccs3)cc2)S1 | 32 (≈ 93.7 µM) | 32 (≈ 93.7 µM) | 11.66 | 16 (≈ 46.9 µM) | 32 (≈ 93.7 µM) | 32 (≈ 93.7 µM) | 13.71 | Dose-dependent effect | 4 (≈ 11.7 µM) | 32 (≈ 93.7 µM) | 32 (≈ 93.7 µM) | 16 (≈ 46.9 µM) | 32 (≈ 93.7 µM) | 2000 | 32 (≈ 93.7 µM) | 32 (≈ 93.7 µM) | 64 (≈ 187 µM) | 
O=C1NC(=O)/C(=C/c2ccc(/C=C/C(=O)c3ccc(F)cc3)cc2)S1 | 32 (≈ 90.6 µM) | 16 (≈ 45.3 µM) | 25.67 | 16 (≈ 45.3 µM) | 32 (≈ 90.6 µM) | 32 (≈ 90.6 µM) | 33.12 | Dose-dependent effect | 4.32 (≈ 12.2 µM) | 32 (≈ 90.6 µM) | 16 (≈ 45.3 µM) | 16 (≈ 45.3 µM) | 16 (≈ 45.3 µM) | 2000 | 32 (≈ 90.6 µM) | 16 (≈ 45.3 µM) | 32 (≈ 90.6 µM) | 22.74
Cc1ccc(C(=O)/C=C/c2ccc(/C=C3\SC(=O)NC3=O)cc2)cc1 | 32 (≈ 91.6 µM) | 64 (≈ 183 µM) | 21.81 | 32 (≈ 91.6 µM) | 256 (≈ 733 µM) | 256 (≈ 733 µM) | 28.72 | Dose-dependent effect | 19.7 (≈ 56.3 µM) | 64 (≈ 183 µM) | 32 (≈ 91.6 µM) | 64 (≈ 183 µM) | 32 (≈ 91.6 µM) | 2000 | 64 (≈ 183 µM) | 32 (≈ 91.6 µM) | 64 (≈ 183 µM) | 17.66
Nc1ccc(C(=O)/C=C/c2ccc(/C=C3\SC(=O)NC3=O)cc2)cc1 | 128 (≈ 365 µM) | 256 (≈ 731 µM) | 24.72 | 128 (≈ 365 µM) | 128 (≈ 365 µM) | 128 (≈ 365 µM) | 29.87 | Dose-dependent effect | 28.8 (≈ 82.2 µM) | 128 (≈ 365 µM) | 64 (≈ 183 µM) | 128 (≈ 365 µM) | 128 (≈ 365 µM) | 2000 | 256 (≈ 731 µM) | 128 (≈ 365 µM) | 256 (≈ 731 µM) | 21.34
O=C1NC(=O)/C(=C/c2ccc(/C=C/C(=O)c3cc(O)ccc3O)cc2)S1 | 256 (≈ 697 µM) | 128 (≈ 348 µM) | 38.86 | 256 (≈ 697 µM) | 128 (≈ 348 µM) | 256 (≈ 697 µM) | 47.73 | Dose-dependent effect | 46.7 (≈ 127 µM) | 256 (≈ 697 µM) | 512 (≈ 1390 µM) | 256 (≈ 697 µM) | 256 (≈ 697 µM) | 2000 | 512 (≈ 1390 µM) | 512 (≈ 1390 µM) | 512 (≈ 1390 µM) | 30.74
COc1cccc(C(=O)/C=C/c2ccc(/C=C3\SC(=O)NC3=O)cc2)c1 | 128 (≈ 350 µM) | 256 (≈ 701 µM) | 28.73 | 128 (≈ 350 µM) | 128 (≈ 350 µM) | 64 (≈ 175 µM) | 34.61 | Dose-dependent effect | 18.7 (≈ 51.2 µM) | 256 (≈ 701 µM) | 128 (≈ 350 µM) | 128 (≈ 350 µM) | 128 (≈ 350 µM) | 2000 | 256 (≈ 701 µM) | 128 (≈ 350 µM) | 256 (≈ 701 µM) | 16.41
O=C1NC(=O)/C(=C/c2ccc(/C=C/C(=O)c3ccc4ccccc4c3)cc2)S1 | 512 (≈ 1330 µM) | 512 (≈ 1330 µM) | 31.84 | 512 (≈ 1330 µM) | 512 (≈ 1330 µM) | 512 (≈ 1330 µM) | 36.93 | Dose-dependent effect | 48.1 (≈ 125 µM) | 512 (≈ 1330 µM) | 512 (≈ 1330 µM) | 512 (≈ 1330 µM) | 512 (≈ 1330 µM) | 2000 | 512 (≈ 1330 µM) | 512 (≈ 1330 µM) | 512 (≈ 1330 µM) | 23.75
